Assay results taken from ChEMBL document CHEMBL5674885, “HIV-1 Vpr counteracts HLTF-mediated restriction of HIV-1 infection in T cells” (Proc Natl Acad Sci U S A, 2019).
Calls of active or inactive are those of the source. The calls are words filed in the database; no cut-off is given here.

Experiments:
[1] = molecular target: T1, Aberrant vpr protein (Human immunodeficiency virus 1) (UniProt Q77YF9); experiment: Modulation of HIV-1 Vpr-dependent enhancement of HIV-1 replication in human CEM.SS T cells assessed as effect on percentages of cell-associated HIV-1 DNA at 200 nM added starting 12 hrs before HIV-1 infection until 7 dpi; type: cell-based; settings: time 7.0 day
T1 sequence (whole entry): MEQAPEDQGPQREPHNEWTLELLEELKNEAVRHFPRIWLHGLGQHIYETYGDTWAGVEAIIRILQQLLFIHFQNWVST
How it was run: (§1)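 CEM.SS cells held in drug from ~12 h before infection to 7 dpi, infected (1×10⁵ cells) with a DNase-treated, qPCR-normalized 1:1 mix of NL4-3 reporters HIV-1.mRFP.vpr.wt and HIV-1.RFP.vpr.Q8*, combined moi 0.006–0.02. Density was reset on 3 and 5 dpi, and only cultures with <5% RFP⁺ cells at 7 dpi were kept. Share of each virus DNA at 7 dpi came from SYBR qPCR of RFP/mRFP amplicons against plasmid standards; three biological replicates.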

[2] = Cytotoxicity in human CEM.SS T cells assessed as cell viability level at 200 nM; type: toxicity, cell-based; settings: time 7 day, read-out: Activity
[3] = Cytotoxicity in human CEM.SS T cells assessed as cell viability level at 1 uM; type: toxicity, cell-based; settings: time 7 day, read-out: Activity
[4] = molecular target: T1, Aberrant vpr protein (Human immunodeficiency virus 1); experiment: Modulation of HIV-1 Vpr-dependent enhancement of HIV-1 replication in human CEM.SS T cells assessed as effect on percentages of cell-associated HIV-1 DNA at 1 uM added starting 12 hrs before HIV-1 infection until 7 dpi; type: cell-based; settings: time 7.0 day; how it was run: as §1
[5] = molecular target: T1, Aberrant vpr protein (Human immunodeficiency virus 1); experiment: Modulation of HIV-1 Vpr-dependent enhancement of HIV-1 replication in human CEM.SS T cells assessed as effect on percentages of cell-associated HIV-1 DNA at 10 uM added starting 12 hrs before HIV-1 infection until 7 dpi; type: cell-based; settings: time 7.0 day; how it was run: as §1
[6] = Cytotoxicity in human CEM.SS T cells assessed as cell viability level at 10 uM; type: toxicity, cell-based; settings: time 7 day, read-out: Activity
[7] = Cytotoxicity in human CEM.SS T cells assessed as cell viability level at 0.67 uM; type: toxicity, cell-based; settings: time 7 day, read-out: Activity
[8] = molecular target: T1, Aberrant vpr protein (Human immunodeficiency virus 1); experiment: Modulation of HIV-1 Vpr-dependent enhancement of HIV-1 replication in human CEM.SS T cells assessed as effect on percentages of cell-associated HIV-1 DNA at 0.67 uM added starting 12 hrs before HIV-1 infection until 7 dpi; type: cell-based; settings: time 7.0 day; how it was run: as §1
[9] = molecular target: T1, Aberrant vpr protein (Human immunodeficiency virus 1); experiment: Modulation of HIV-1 Vpr-dependent enhancement of HIV-1 replication in human CEM.SS T cells assessed as effect on percentages of cell-associated HIV-1 DNA at 2 uM added starting 12 hrs before HIV-1 infection until 7 dpi; type: cell-based; settings: time 7.0 day; how it was run: as §1
[10] = Cytotoxicity in human CEM.SS T cells assessed as cell viability level at 2 uM; type: toxicity, cell-based; settings: time 7 day, read-out: Activity
[11] = molecular target: T1, Aberrant vpr protein (Human immunodeficiency virus 1); experiment: Modulation of HIV-1 Vpr-dependent enhancement of HIV-1 replication in human CEM.SS T cells assessed as effect on percentages of cell-associated HIV-1 DNA at 3 uM added starting 12 hrs before HIV-1 infection until 7 dpi; type: cell-based; settings: time 7.0 day; how it was run: as §1
[12] = Cytotoxicity in human CEM.SS T cells assessed as cell viability level at 3 uM; type: toxicity, cell-based; settings: time 7 day, read-out: Activity
[13] = Cytotoxicity in human CEM.SS T cells assessed as cell viability level at 1 nM; type: toxicity, cell-based; settings: time 7 day, read-out: Activity
[14] = molecular target: T1, Aberrant vpr protein (Human immunodeficiency virus 1); experiment: Modulation of HIV-1 Vpr-dependent enhancement of HIV-1 replication in human CEM.SS T cells assessed as effect on percentages of cell-associated HIV-1 DNA at 1 nM added starting 12 hrs before HIV-1 infection until 7 dpi; type: cell-based; settings: time 7.0 day; how it was run: as §1

For `O=C(CCCCCCC(=O)Nc1ccccc1)NO` [VORINOSTAT], the Activity [1] was “inactive” and the viability at 168 h, 0.2 µM [2] was > 80%.
In the case of `COc1cc2c(NC3CCN(C(C)C)CC3)nc(C3CCCCC3)nc2cc1OCCCN1CCCC1`, the viability at 168 h, 1 µM [3] was > 80% and the Activity [4] was “inactive”.
In the case of `NC(=O)C1CCCc2c1[nH]c1ccc(Cl)cc21` (centres undefined), the Activity [5] was “inactive” and the viability at 168 h, 10 µM [6] was > 80%.
In the case of `CCCc1cc(C)[nH]c(=O)c1CNC(=O)c1cc(-c2ccnc(N3CCN(C)CC3)c2)cc2c1cnn2C(C)C`, the viability at 168 h, 0.67 µM [7] was > 80% and the Activity [8] was “inactive”.
With `CC(C)N(CCCNC(=O)Nc1ccc(C(C)(C)C)cc1)C[C@H]1O[C@@H](n2cc(Br)c3c(N)ncnc32)[C@H](O)[C@@H]1O` the Activity [9] was “inactive” and the viability at 168 h, 2 µM [10] was > 80%.
For `CC1=NN(c2ccc(C(=O)O)cc2)C(=O)/C1=C\c1ccc(-c2cc(C)c(C)cc2[N+](=O)[O-])o1`, the Activity [11] was “inactive” and the viability at 168 h, 3 µM [12] was > 80%.
For `CC(/C=C/C(=O)NO)=C\[C@@H](C)C(=O)c1ccc(N(C)C)cc1` [TRICHOSTATIN], the viability at 168 h, 0.001 µM [13] was > 80% and the Activity [14] was “inactive”.
